ChEMBL document CHEMBL4480395, “Pros and cons of virtual screening based on public "Big Data": In silico mining for new bromodomain inhibitors” (Eur J Med Chem, 2019)

Experiments:
[1] = biological target: T1, Bromodomain-containing protein 4 (Homo sapiens, UniProt O60885); assay: Binding affinity to N-terminal His6-tagged BRD4 bromodomain 1 (44 to 168 residues) (unknown origin) assessed as change in melting temperature at 20 uM measured after 1 hr by Sypro orange dye based differential scanning fluorimetry
Procedure, shortened: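 Ligand binding was read by differential scanning fluorimetry: a fluorescent dye reports protein core exposure during heat denaturation, and the value is the shift in protein denaturation temperature (ΔTm) with compound present.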

[2] = biological target: T1, Bromodomain-containing protein 4; assay: Inhibition of BRD4 (unknown origin) measured after 2 hrs by TR-FRET assay

Row | ΔTm [1] [°C] | IC50 [2] [µM] | SMILES
1 | 0.93 | – | Cc1noc(C)c1COc1ccccc1C(=O)NC(c1ccccc1)c1ccccc1
2 | 0.76 | 63.3 | c1cnn(-c2ccc(CNc3ccc4nnc(C5CC5)n4n3)cc2)c1
3 | 1.26 | – | COCCc1ccccc1NC(=O)NC(c1ccccc1)c1n[nH]c(C)n1 (stereo not drawn)
4 | 1.49 | – | CC(C(=O)Nc1ccc2nnc(C3CCC3)n2c1)n1cncn1 (stereo not drawn)
5 | 1.86 | – | Cc1nnc2c(NCc3cnn(-c4ccc(Cl)cc4)c3)nccn12
6 | 1.69 | – | Cc1nnc2ccc(NCc3ccnc(OC4CCCC4)c3)nn12
7 | 1.76 | – | Cc1noc(C)c1NC(=O)N1CCCCC1c1ncc[nH]1 (stereo not drawn)
8 | 1.72 | – | Cc1nnc2ccc(N3CCN(C(=O)c4csc(-c5ccccc5F)n4)CC3)nn12
9 | 1.56 | – | Cc1noc(C)c1CNC(=O)Nc1cccc(-c2ccc(Cl)c(Cl)c2)c1
10 | 1.6 | 33.2 | Cc1n[nH]c(C)c1CNCc1c(C)nn(Cc2ccccc2)c1C
11 | 1.82 | 160 | Cc1nn(C2CCS(=O)(=O)C2)c(C)c1CN(C)C(=O)CC(c1ccccc1)c1ccccc1 (stereo not drawn)
12 | 1.6 | 8.81 | CCn1c(SC(C(=O)NCc2cccnc2)C(C)C)nnc1-c1cccs1 (stereo not drawn)
13 | 1.56 | – | COCCCOc1cc(C)ccc1CNc1ccc2nnc(C)n2n1
14 | 1.08 | – | COc1ccc(-n2ccc(C(=O)Nc3cc(Cl)c(=O)n(C)c3)n2)cc1
15 | 1.9 | 23.9 | Cc1nn(C)c(C)c1C1C(CNc2nccn3cnnc23)CC(=O)N1C (stereo not drawn)
16 | 1.78 | – | CC(Sc1nc(-c2cccs2)n[nH]1)C(=O)N1CCCc2ccccc21 (stereo not drawn)
17 | 1.86 | 19.5 | Cc1noc(C)c1CC(=O)Nc1nc(-c2c(C)[nH]c3ccccc23)cs1
18 | 1.36 | – | Cc1noc(C)c1CSCC(=O)c1c(C)[nH]c2ccccc12
19 | 1.21 | – | O=C(CCc1ncc(-c2ccc(Cl)cc2Cl)o1)NCCc1nnc2ccccn12
20 | 1.09 | – | Cc1nn(CCO)c(C)c1CNC(c1ccccc1)c1nccn1C (stereo not drawn)
21 | 1.49 | – | Cc1cc(C(=O)N(C)C(c2ccccc2)c2ccccn2)c2c(C)nn(C(C)(C)C)c2n1 (stereo not drawn)
22 | 1.8 | – | Cc1nnc2ccc(N(C)Cc3ccc([S+](C)[O-])cc3)nn12 (stereo not drawn)
23 | 1.89 | – | Cc1nnc2ccc(NCc3ccc(OC4CCCC4)nc3)nn12
24 | 2.12 | – | CCC(C)C1NC(=O)N(CC(C)c2c(C)noc2C)C1=O (stereo not drawn)
25 | 2.82 | 24.9 | Cc1cc(-c2cc(C(=O)NC3CCC(CO)CC3)c3c(C)noc3n2)c(C)o1 (stereo not drawn)
26 | 1.1 | 107 | COCCN(C)c1ccccc1CNc1ccc2nnc(C)n2n1
27 | 2.66 | 11.7 | Cc1nnc2ccc(NCc3cn(-c4ccccc4)nc3C(C)C)nn12
28 | 1.7 | – | Cc1nnc2ccc(NC3CCCc4cc(OC(F)F)ccc43)nn12 (stereo not drawn)
29 | 2.02 | – | Cc1c(C2OCCC2NCc2cc(-c3cnn(C)c3)no2)cnn1C (stereo not drawn)
